Results on 38 variants are retold here after the RNAGym collection of RNA variant scans (doi:10.1126/science.aae0568).

Variants at the floor of the assay were thinned out.

First the molecules themselves.
B1: tRNA (parent)
chain: GUUCCGUUGGCGUAAUGGUAACGCGUCUCCCUCCUAAGGAGAAGACUGCGGGUUCGAGUCCCGUACGGAACG

The variants in the series derive from B1. Description: yeast fitness relative to wild type (ratio to wild type); higher = fitter; tRNA-Arg(CCU), competitive growth, 37 C, YPD. An outline of the steps:
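A pool of Saccharomyces cerevisiae strains, each with a tRNA-Arg(CCU) gene variant at the native genomic locus, was competed in YPD at 37°C for 24 hours across six parallel replicates. The variants had been chemically synthesised at a 3% per-site mutation rate over 69 sites, and gene amplicons before and after competition were read by 100-nucleotide paired-end sequencing. Darwinian fitness relative to wild type rested on changes in genotype frequencies. Genotypes required ≥ 100 starting reads, and estimates < 0.5 were set to 0.5.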
Consider GUUCCGUUGGCGUAAUGAUAACGCGUCUCCCUCCUAAGGAGAAGACUGCGGGUUCGACUCCCGUACGGAACG, for which the yeast fitness turned out to be 0.792.
The value for GUUCCGUUGGCGUAAUGAUAACGCGUCUCCCUCCUAAGGAGAAGACUGCGGGUUCGAAUCCCGUACGGAACG was 0.765; that for GUUCCGUUGGCGUAAUGAAAACGCGUCUCCCUCCUAAGGAGAAGACUGCGGGUUCGAGUCCCGUACGGAACG was 0.594; that for GUUCCGUUGGCGUAAUGAUAACGCGUCUCCCUCCUAAGGAGAAGACUGCGGGUUCGAGUCCCGUACGUAACG was 0.711.
For GUUCCGUUGGCGUAAUGAUAACGCGUCUCCCUCCUAAGGAGAAGACUGCGGGUUCGAGUCCCGUACGAAACG, the yeast fitness came out at 0.795.
To GUUCCGUUGGCGUAAUGAUAACGCGUCUCCCUCCUAAGGAGAAGACUGCCGGUUCGAGUCCCGUACGGAACG belongs 0.615; to GUUCCGUUGGCGUAAUGAUAACGCGUCUCCCUCCUAAGGAGAAGACUCAGGGAUCAACUCCCGUACGGAACG, not above 0.5; to GUUCCGUUGGCGUAAUGAUAACGCGUCUCCCUCGUAAGGAGAAGACUCUGGGUUCGAGUCCCGUACGGAACG, 0.698.
The value for GUUCCGUUGGCGUAAUGAUAACGCGUCUCCCUCGUAAGGAGAAGACUGCGGGUCCGAGUCCCGUACGGAACG was not above 0.5.
To GUUCCGUUGGCGUAAUGAUAACGCGUCUCCCUCCUAAGGAGAAGACUGCGCGUUCGAGUCCCAUACGGAACG belongs not above 0.5; to GUUCCGUUGGCGUAAUGAUAACGCGUCUCCCUCUUAAGGAGACGACUGCGGGUUCGAGUCCCGUACGGAACG, not above 0.5.
Take GUUCCGUUGGCGUAAUGAUAACGCGUCUCCCUCCUAAGGAGAAGACUGCGGGUUCCAGUCCCGUACGGAACG: the yeast fitness was found to be 0.521.
The value for GUUCCGUUGGCGUAAUGAUAACGCGUCUCCCUCCUAAGGAGAAGACUGCGGGUUCAAGUCCCGUACGGAACG was 0.705; that for GUUCCGUUGGCGUAAUGAUAACGCGUCUCCCUCCUAAGGAGAAAACUGCGGGUUCGAGUCCCGUACGAAACG was not above 0.5.
Turning to GUUCCGUUGGCGUAAUGAUAACGCCUCUCCCUCCUAAGGAGAAGACUGCGGGUUCGAGUCCCGUACGGAACG, the yeast fitness turned out to be 0.746.
The value for GUUCCGUUGGCGUAAUGAUAACGCGUCUCCCUCCUAAGGAGAAGACUGCGGGUUCGAGUCCCGUAAGGAACG was 0.516; that for GUUCCGUUGGCGUAAUGAUAACGCGUCUCCCUCCUAAGGAGAAGACUGCGGGUUCGAGUCCCGUAUGGAACG was 0.736.
The value for GUUCCGUUGGCGUAAUGAUAACGCGUCUCCCUCCUAAGGAGAAGAUUGCGGGUUCGAGCACCGUACGAAACG was not above 0.5; that for GUUCCGUUGGCGUAAUGAUAACGCGUCUCCCUCCUAAGGAGAAGAAUGCGCGUUCGAGUUCCGUACGGAACG was not above 0.5.
To GUUCCGUUGGCGUAAUGAUAACGCAUCUCCCUCCUAAGGAGAAGAUUGCGGGUUCGAGUCCCGUACGGAACG belongs 0.508; to GUUCCGUUGGCGUAAUGAUAACGCGUCUCCCUCCUAAGGAGAAGACUGCAGGUUCGAGUCUCGUACGGAACG, not above 0.5.
With GUUCCGUUGGCGUAAUGAUAACGCGUCUCCCUCAUAAGGAGAAGACCGCGGGUUCGAGUCCCGUACGGAACG, the yeast fitness is not above 0.5.
Consider GUUCCGUUGGCGUAAUGAUAACGCGUCUCCCUCCUAAGGAGAAGACUGCGGGUUCGACUCCCGUACGAAACG, for which the yeast fitness is not above 0.5.
Take GUUCCGUUGGCGUAAUGAUAACGCGUCUCCCUCCUAAGGAGAAAACUGCGGGUCCGAAUCCCGUACUGAACG: the yeast fitness was not above 0.5.
Take GUUCCGUUGGCGUAAUGAUAACGCGUCUCCCUCCUAAGGAGAAGACUGCGGGUUUCAGUCCCGUACGGAGCG: the yeast fitness was not above 0.5.
As to GUUCCGUUGGCGUAAUGAUAACGCGUCUCCCUCCUAAGGAGAAGACUGCCGGUUGGAGUCCCGUACGGAACG, the yeast fitness is not above 0.5.
On to GUUCCGUUGGCGUAAUGAUAACGCGUCUCCCUCUUAAGGAGAAGACUGCGGGUUCGAGUCCCGUACAGAACG, for which the yeast fitness is not above 0.5.
The value for GUUCCGUUGGCGUAAUGAUAACGCGUCUCCCUCCUAAGGAGAAGACUGCAGGUUCGAGUCCGGUACGGAACG was not above 0.5; that for GUUCCGUUGGCGUAAUGAUAACGCGUCUCCCUCCUAAAGAGAAGACUGCGGGUUCGAGUCCCGUACGGAACG was 0.73.
Regarding GUUCCGUUGGCGUAAUGAUAACGCAUCUCCCUCCUAAGGAGAAGACUGUGGGUUCGAGUCCUGUACGGAACG, the yeast fitness was not above 0.5.
With GUUCCGUUGGCGUAAUGAUAACACGUCUCCCUCCUAAGGAGAAGACUGCGGGUUCGACUCCCGUACGGACCG, the yeast fitness was not above 0.5.
To GUUCCGUUGGCGUAAUGAUAACGCGUCUCCCUCCUAAGGAGAAGACUGAGGGUUCGAGUCCCAUACGGAACG belongs not above 0.5; to GUUCCGUUGGCGUAAUGAUAACGCGUCUCCCUCCUAAGGAGAAGACUGCGGGUUCGAGUCCCAUACGGCACG, 0.827; to GUUCCGUUGGCGUAAUGAUAACGCGUCUCCCUCCUAAGGAGAAGACUGCGGGUUCGACUCCCGUUCGGAACG, not above 0.5.
To GUUCCGUUGGCGUAAUGAUAACGCGUCUCCCUCUUAAGGGGAAGACUGCGGGUUCGAGUCCCGUAGGGAACG belongs not above 0.5.
In the case of GUUCCGUUGGCGUAAUGAUAACGCCUCUCCCUCCUAAGGAGAAGACUGCGGGUUCGAGUCCCGUACGGCACG, the yeast fitness turned out to be 0.519.
Take GUUCCGUUGGCGUAAUGAAAACGCGUGUCCCUCCUAAGCAGAAGACUGCGGGUUCGAGUCCCGUACGGAACG: the yeast fitness was not above 0.5.
For the variant GUUCCGUUGGCGUAAUGAUAACGCGUCUCCCUCUUAAGCAGAAGACUGCGGGUUCGAGUCCCGUACGGAACG, the yeast fitness was not above 0.5.
